Measured values: ChEMBL document CHEMBL1909507, “Substituted phenyl 4-(2-oxoimidazolidin-1-yl)benzenesulfonamides as antimitotics. Antiproliferative, antiangiogenic and antitumoral activity, and quantitative structure-activity relationships” (Eur J Med Chem, 2011)
Calls of active or inactive are those of the source. The calls are words filed in the database; no cut-off is given here.

What was measured:
HT-29 = experiment: Antiproliferative activity against human HT-29 cells after 48 hrs by SRB assay; assay type: functional, cell-based; conditions: HT-29, 48 h
Procedure, shortened: (§1)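 Adherent cells were seeded per line (e.g. HT-29 5000, M21 3500, MCF7 7500, CHO and CHO-VV 3-2 and CHO-TAX 5-6 1000 cells/well) and grown 24 h at 37 °C, 5% CO₂. DMSO-solubilized drug was diluted in medium and added at 1000–0.98 nM for 48 h. Cells were fixed with cold 10% TCA and stained with 0.1% sulforhodamine B, with absorbance read at 530–565 nm.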

M21 = experiment: Antiproliferative activity against human M21 cells after 48 hrs by SRB assay; assay type: functional, cell-based; conditions: M21, 48 h; procedure, shortened: as §1
MCF7 = experiment: Antiproliferative activity against human MCF7 cells after 48 hrs by SRB assay; assay type: functional, cell-based; conditions: MCF7, 48 h; procedure, shortened: as §1
MDA-MB-231 = experiment: Displacement of N,N'-ethylenebis(iodoacetamide) from beta-tubulin colchicine-binding site in human MDA-MB-231 cells at 1000 times IC50 preincubated for 2 hrs before N,N'-ethylenebis(iodoacetamide) addition measured after 1.5 hrs by chemiluminescence assay; assay type: cell-based
Procedure, shortened: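 EBI (100, final) was added for 1.5 h at 37 °C with drug present; control was 0.5% DMSO. Sonicated lysates (20 µg protein) were run on 10% SDS-PAGE and blotted with anti-β-tubulin TUB 2.1. The β-tubulin–EBI adduct was scored by ECL.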

CHO-TAX 5-6 = experiment: Ratio of IC50 for paclitaxel-resistant CHO-TAX 5-6 cells to IC50 for CHO cells; assay type: functional, Cricetulus griseus
Procedure, shortened: (§2)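 Each ratio is the IC50 in the resistant line divided by the IC50 in its parental line (CHO for CHO-TAX 5-6 and CHO-VV 3-2; CEM for CEM-VLB).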

CHO-VV 3-2 = experiment: Ratio of IC50 for colchicine and vinblastine-resistant CHO-VV 3-2 cells to IC50 for CHO cells; assay type: functional, Cricetulus griseus; procedure, shortened: as §2
[1] = Antiproliferative activity against human multidrug-resistant CEM/VLB cells after 48 hrs by SRB assay; assay type: functional
CCRF-CEM = experiment: Ratio of IC50 for human multidrug-resistant CEM/VLB cells to IC50 for human CEM cells; assay type: functional; procedure, shortened: as §2
[2] = Antiproliferative activity against mouse B16F0 after 48 hrs by SRB assay
[3] = Antiproliferative activity against mouse P388D1 after 48 hrs by SRB assay; conditions: P388D1, 48 h

O=C1NCCN1c1ccc(S(=O)(=O)Nc2ccc(Br)cc2)cc1
IC50 (HT-29): 300 nM | IC50 (M21): 130 nM | IC50 (MCF7): 240 nM

O=C(CI)NCCNC(=O)CI
Activity (MDA-MB-231): inactive

O=C1NCCN1c1ccc(S(=O)(=O)Nc2ccc3c(c2)OCO3)cc1
IC50 (HT-29): 280 nM | IC50 (M21): 190 nM | IC50 (MCF7): 460 nM

O=C1NCCN1c1ccc(S(=O)(=O)Nc2ccc(OC(F)F)cc2)cc1
IC50 (HT-29): 650 nM | IC50 (M21): 410 nM | IC50 (MCF7): 760 nM

O=C1NCCN1c1ccc(S(=O)(=O)Nc2ccc3c(c2)CCC3)cc1
IC50 (HT-29): 190 nM | IC50 (M21): 130 nM | IC50 (MCF7): 240 nM

O=C1NCCN1c1ccc(S(=O)(=O)Nc2ccc(F)c(F)c2)cc1
IC50 (HT-29): 350 nM | IC50 (M21): 220 nM | IC50 (MCF7): 620 nM

CCc1ccc(NS(=O)(=O)c2ccc(N3CCNC3=O)cc2)cc1
IC50 (HT-29): 660 nM | IC50 (M21): 480 nM | IC50 (MCF7): 810 nM

CC[C@]1(O)C[C@@H]2CN(CCc3c([nH]c4ccccc34)[C@@](C(=O)OC)(c3cc4c(cc3OC)N(C)[C@H]3[C@@](O)(C(=O)OC)[C@H](OC(C)=O)[C@]5(CC)C=CCN6CC[C@]43[C@@H]65)C2)C1 [VINBLASTINE]
Ratio IC50 (CHO-TAX 5-6): 0.41 | Ratio IC50 (CHO-VV 3-2): 3.9 | IC50 [1]: 600 nM | Ratio IC50 (CCRF-CEM): 1579 | IC50 [2]: 0.099 nM | IC50 [3]: 1.8 nM

Cc1ccc(NS(=O)(=O)c2ccc(N3CCNC3=O)cc2)cc1
IC50 (HT-29): 480 nM | IC50 (M21): 260 nM | IC50 (MCF7): 610 nM

CCc1ccccc1NS(=O)(=O)c1ccc(N2CCNC2=O)cc1
IC50 (HT-29): 240 nM | IC50 (M21): 180 nM | IC50 (MCF7): 350 nM

CC(C)(C)c1ccc(NS(=O)(=O)c2ccc(N3CCNC3=O)cc2)cc1
IC50 (HT-29): > 1000 nM | IC50 (M21): > 1000 nM | IC50 (MCF7): > 1000 nM

CCCCCCOc1ccc(NS(=O)(=O)c2ccc(N3CCNC3=O)cc2)cc1
IC50 (HT-29): > 1000 nM | IC50 (M21): > 1000 nM | IC50 (MCF7): > 1000 nM

O=C1NCCN1c1ccc(S(=O)(=O)Nc2ccc(F)cc2)cc1
IC50 (HT-29): 370 nM | IC50 (M21): 230 nM | IC50 (MCF7): 690 nM

O=C1NCCN1c1ccc(S(=O)(=O)Nc2ccccc2)cc1
IC50 (HT-29): 280 nM | IC50 (M21): 200 nM | IC50 (MCF7): 470 nM

COc1cc2c(c(OC)c1OC)-c1ccc(OC)c(=O)cc1[C@@H](NC(C)=O)CC2 [COLCHICINE]
IC50 [1]: 360 nM | IC50 [2]: 13 nM | IC50 [3]: 28 nM

O=C1NCCN1c1ccc(S(=O)(=O)Nc2ccc(I)cc2)cc1
IC50 (HT-29): 650 nM | IC50 (M21): 260 nM | IC50 (MCF7): 600 nM

CCCCCCCc1ccc(NS(=O)(=O)c2ccc(N3CCNC3=O)cc2)cc1
IC50 (HT-29): > 1000 nM | IC50 (M21): > 1000 nM | IC50 (MCF7): > 1000 nM

O=C1NCCN1c1ccc(S(=O)(=O)Nc2ccc(Cl)cc2)cc1
IC50 (HT-29): 220 nM | IC50 (M21): 90 nM | IC50 (MCF7): 170 nM
